The target in this experiment is Epstein-Barr virus nuclear antigen 1 (EBNA-1), Human herpesvirus 4. Description: EBNA-1 inhibitors in cellular reporter, late-stage follow-up, cell-based, luciferase, dose response, assay provider data (AID 588762). The following applies: 293T Qp-promoter luciferase reporter, EBNA-1 repression. In a few lines: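 Test system: Human 293T cells transiently co-transfected with Qp-promoter luciferase reporter, Flag-tagged EBNA-1 | Incubation: 48 h cell incubation at 37 °C, 5% CO2 after plating | Technique: Steady-Glo luciferase luminescence | Control set: Empty-vector transfected cells lacking EBNA-1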
(In general: In a reporter assay the amount or activity of a reporter protein is the signal.)

Calls of active or inactive are those of the source.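 The calls were made as follows: active = fitted IC50 at or below 10 µM in the dose response luciferase test; inactive = IC50 weaker than 10 µM.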

Turning to `COc1cccc(C(=O)Nc2nc3ccc(S(C)(=O)=O)cc3s2)c1`, the IC50 (usually the point on the concentration scale where inhibition reaches its midpoint) was “inactive”.

In the case of `COc1ccc2nc(NC(=O)c3ccc(C)c(C)c3)sc2c1`, the IC50 is > 148 µM (inactive).

Take `Cc1ccccc1C(=O)Nc1nc2ccc(S(C)(=O)=O)cc2s1`: the IC50 was > 148 µM (inactive).

For the compound `Cc1cccc(C(=O)Nc2nc3ccc(S(C)(=O)=O)cc3s2)c1`, the IC50 result was “inactive”.

On to `CS(=O)(=O)c1ccc2nc(NC(=O)c3ccc(Cl)cc3)sc2c1`, for which the IC50 entry is “inactive”.

Turning to `Cc1ccccc1-n1nnnc1SCC(=O)c1cc(C)n(CC2CCCO2)c1C` (centres undefined), the IC50 is > 148 µM (inactive).

For the compound `CCn1c(C)cc(C(=O)CSc2nnnn2-c2ccccc2)c1C`, the IC50 was > 148 µM (inactive).

Take `Cc1cc(C(=O)CSc2nnnn2-c2ccccc2)c(C)n1C`: the IC50 result was “inactive”.

Consider `COc1ccccc1C(=O)Nc1nc2ccc(S(C)(=O)=O)cc2s1`, for which the IC50 was > 148 µM (inactive).

As to `COc1ccc(C(=O)Nc2nc3ccc(S(C)(=O)=O)cc3s2)cc1`, the IC50 result was “inactive”.

Turning to `CS(=O)(=O)c1ccc2nc(NC(=O)c3ccccc3F)sc2c1`, the IC50 is > 148 µM (inactive).

`Cc1cccc(-n2nnnc2SCC(=O)c2cc(C)n(CC3CCCO3)c2C)c1` (centres undefined): the IC50 is > 148 µM (inactive).

On to `Cc1cc(C(=O)CSc2nnnn2C)c(C)n1CC1CCCO1` (centres undefined), for which the IC50 was > 148 µM (inactive).

`CS(=O)(=O)c1ccc2nc(NC(=O)c3ccccc3Cl)sc2c1`: the IC50 was > 148 µM (inactive).

As for `Cc1ccc(C(=O)Nc2nc3cc(Br)ccc3s2)cc1C`, the IC50 was > 148 µM (inactive).

Turning to `Cc1cc(C(=O)CSc2nnnn2C2CC2)c(C)n1CC1CCCO1` (centres undefined), the IC50 result is “inactive”.

Take `CS(=O)(=O)c1ccc2nc(NC(=O)c3cccc(F)c3)sc2c1`: the IC50 was > 148 µM (inactive).

As for `CS(=O)(=O)c1ccc2nc(NC(=O)c3cccc(Cl)c3)sc2c1`, the IC50 is > 148 µM (inactive).

As to `COc1ccc2sc(NC(=O)c3ccc(C)c(C)c3)nc2c1`, the IC50 was > 148 µM (inactive).

`COc1ccc(-n2nnnc2SCC(=O)c2cc(C)n(CC3CCCO3)c2C)cc1` (centres undefined): the IC50 was > 16.4 µM (inactive).

For the compound `Cc1cc(C(=O)CSc2nnnn2-c2ccccc2)c(C)n1Cc1cccs1`, the IC50 was > 148 µM (inactive).

Consider `COc1cccc2sc(NC(=O)c3ccc(C)c(C)c3)nc12`, for which the IC50 was > 148 µM (inactive).

As for `Cc1ccc(C(=O)Nc2nc3cc(F)ccc3s2)cc1C`, the IC50 was > 148 µM (inactive).

On to `O=C(CSc1nnnn1-c1ccccc1)c1ccn(CC2CCCO2)c1` (centres undefined), for which the IC50 was > 148 µM (inactive).

For the compound `Cc1cc(C(=O)CSc2nnnn2-c2ccc(Cl)cc2)c(C)n1CC1CCCO1` (centres undefined), the IC50 was > 148 µM (inactive).

Turning to `Cc1ccc(C(=O)Nc2nc3ccc(S(C)(=O)=O)cc3s2)cc1`, the IC50 was > 148 µM (inactive).

Turning to `Cc1ccc(C(=O)Nc2nc3ccc(Br)cc3s2)cc1C`, the IC50 was > 148 µM (inactive).

For the compound `COCCn1c(C)cc(C(=O)CSc2nnnn2-c2ccccc2)c1C`, the IC50 was > 148 µM (inactive).

Turning to `Cc1cc(C(=O)CSc2nnnn2-c2cccc(F)c2)c(C)n1CC1CCCO1` (centres undefined), the IC50 was > 148 µM (inactive).

The record behind these values is PubChem BioAssay AID588762 (The Scripps Research Institute Molecular Screening Center, 2011).
